A short description of test [1]: Cytotoxicity against mouse C3H10T1/2 cells after 24 hrs by FMCA method. Conditions: C3H 10T1/2, 24 h. The test is classed as functional, cell-based. Summed up:
(§1)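 Cells (PANC1, DU145, C3H10T1/2) exposed to compounds in 0.05% DMSO; viability measured, n = 3; IC50 values derived from concentration–response.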

For test [2], the system named is PANC-1. Kind of test: Inhibition of human HH/Gli1-mediated PTCH mRNA expression in human PANC1 cells transfected with Smo siRNA at 0.7 to 1.4 uM by RT-PCR analysis. In kind it is cell-based. Summed up:
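PANC1 cells transfected with Smo siRNA (non-targeting siRNA at same concentration as control), Smo depletion confirmed by Western blot; treated cells then assayed for Ptch mRNA by real-time quantitative RT-PCR.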

Test [3] deals with PANC-1. As to the kind of experiment: Inhibition of human HH/Gli1-mediated expression of PTCH in human PANC1 cells by Western blot analysis. The test is classed as cell-based. The gist of the method: (§2)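 PANC1 cells treated, then full, cytosolic and nuclear fractions prepared; GLI1, PTCH and BCL2 protein levels assessed by Western blotting.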
On the technique in general: In western blotting, separated proteins are transferred to a membrane and probed.

A further test deals with DU-145. As to the kind of experiment: Cytotoxicity against human DU145 cells after 24 hrs by FMCA method. The test is classed as functional, cell-based. As to conditions: DU-145, 24 h. The gist of the method: as §1
Test [4] relates to PANC-1. Kind of test: Cytotoxicity against human PANC1 cells after 24 hrs by FMCA method. In kind it is functional, cell-based. As to conditions: PANC-1, 24 h. The gist of the method: as §1
A short description of test [5]: Inhibition of human HH/Gli1-mediated transcriptional activity in tetracycline-treated human HaCaT cells treated after 12 hrs of tetracycline addition by luciferase reporter gene assay. In kind it is cell-based. Summed up: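 HaCaT cells carrying a GLI1-driven luciferase construct, seeded at 2 × 10⁵ cells per well; compounds added 12 h after tetracycline induction; luciferase activity and cell viability read at the same time point.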
A general note: In a reporter assay the amount or activity of a reporter protein is the signal.

Test [6] has as its system PANC-1. As to the kind of experiment: Inhibition of human HH/Gli1-mediated expression of BCL-2 in human PANC1 cells by Western blot analysis. In kind it is cell-based. Summed up:
as §2

In test [7] the test system is PANC-1. As to the kind of experiment: Inhibition of human HH/Gli1-mediated PTCH mRNA expression in human PANC1 cells at 0.7 to 1.4 uM by RT-PCR analysis. In kind it is cell-based. Summed up: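 PANC1 cells treated in 0.05% DMSO; Ptch mRNA quantified by RT-PCR with GAPDH as internal control; n = 3.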
Test [8] has as its system PANC-1. As to the kind of experiment: Inhibition of human HH/Gli1-mediated induction of nuclear Gli1 level in human PANC1 cells at 1.6 uM by Western blot analysis. The test is classed as cell-based. The gist of the method:
as §2

[9] abbreviates: Homo sapiens, HaCaT, 12 h, read-out: IC50.

Activity calls are given as the source filed them. No cut-off for these calls is given here.

Usually IC50 stands for the concentration that gives 50% inhibition. As to `CO[C@@H]1[C@@H](O)[C@H](C)O[C@@H](Oc2c(-c3ccc(O)c(O)c3)oc3cc(O)cc(O)c3c2=O)[C@@H]1O`, the IC50 in test [1] was above 100000 nM; with DU-145 it was 800 nM; in the test on PANC-1 [4], 700 nM; in test [5] (setting [9]) it was 500 nM. The inhibition result in the test with PANC-1 [2], in the test with PANC-1 [7] and in the test on PANC-1 [8] was “Active” throughout. Moreover, the inhibition entry with PANC-1 [3] and in the test on PANC-1 [6] was “Dose-dependent effect” in each case.
Regarding `C[C@@H]1O[C@@H](OC[C@H]2O[C@@H](Oc3c(-c4ccc(O)c(O)c4)oc4cc(O)cc(O)c4c3=O)[C@H](O)[C@@H](O)[C@@H]2O)[C@H](O)[C@H](O)[C@H]1O` [RUTIN], the 50% inhibitory concentration (IC50) entry in test [5] (hacat) is reported as “Not Active”.
The same measure, in the same setting: with `CC(=O)O[C@H]1[C@H](Oc2c(-c3ccc(O)cc3)oc3cc(O)cc(O)c3c2=O)O[C@@H](C)[C@H](O)[C@H]1O` the entry was “Not Active”.
Regarding `C[C@@H]1O[C@@H](Oc2c(-c3ccc(O)c(O)c3)oc3cc(O)cc(O)c3c2=O)[C@H](O)[C@H](O)[C@H]1O` [QUERCITRIN], in test [5] (hacat), the concentration for half-maximal inhibition (IC50) result is “Not Active”.
As to `C[C@@H]1O[C@@H](Oc2c(-c3ccc(O)cc3)oc3cc(O)cc(O)c3c2=O)[C@H](O)[C@H](O)[C@H]1O` [AFZELIN], the IC50 result in test [5] (hacat) is on record as “Not Active”.
Regarding `COc1ccc(-c2oc3cc(O)cc(O)c3c(=O)c2O[C@@H]2O[C@@H](C)[C@H](O)[C@@H](O)[C@H]2O)cc1`, in test [5] (hacat), the 50% inhibitory concentration (IC50) result is “Not Active”.
Take `CO[C@@H]1[C@@H](O)[C@H](C)O[C@@H](OC[C@@]2(O)CO[C@@H](Oc3c(-c4ccc(O)c(O)c4)oc4cc(O)cc(O)c4c3=O)[C@@H]2O)[C@@H]1O`: the IC50 is above 100000 nM in test [1], 22000 nM with DU-145, 20000 nM with PANC-1 [4] and 19100 nM in test [5] (setting [9]).
In the case of `O=c1c(O[C@@H]2O[C@@H](CO)[C@H](O)[C@H]2O)c(-c2ccc(O)cc2)oc2cc(O)cc(O)c12` [JUGLANIN], the half-inhibitory concentration (IC50) in test [1] was above 100000 nM; with DU-145 it was 2400 nM; with PANC-1 [4], 1800 nM; in test [5] (setting [9]) it was 2000 nM.

(Values after ChEMBL document CHEMBL1641469, “New Hedgehog/GLI signaling inhibitors from Excoecaria agallocha” (Bioorg Med Chem Lett, 2011).)
